Data as given in ChEMBL document CHEMBL4400528, “Discovery and Optimization of Selective and in Vivo Active Inhibitors of the Lysophosphatidylserine Lipase α/β-Hydrolase Domain-Containing 12 (ABHD12)” (J Med Chem, 2019).
The source made the active and inactive calls. The rule behind the calls is not given here.

What was measured:
[1] = target: T1, Lysophosphatidylserine lipase ABHD12 (Mus musculus, UniProt Q99LR1); assay: Inhibition of JJH350 binding to ABHD12 in mouse brain membrane proteome incubated for 20 mins by CuAAC fluorescence dependent gel-based competitive ABPP assay; format: cell membranes
T1 sequence (Q99LR1 whole entry): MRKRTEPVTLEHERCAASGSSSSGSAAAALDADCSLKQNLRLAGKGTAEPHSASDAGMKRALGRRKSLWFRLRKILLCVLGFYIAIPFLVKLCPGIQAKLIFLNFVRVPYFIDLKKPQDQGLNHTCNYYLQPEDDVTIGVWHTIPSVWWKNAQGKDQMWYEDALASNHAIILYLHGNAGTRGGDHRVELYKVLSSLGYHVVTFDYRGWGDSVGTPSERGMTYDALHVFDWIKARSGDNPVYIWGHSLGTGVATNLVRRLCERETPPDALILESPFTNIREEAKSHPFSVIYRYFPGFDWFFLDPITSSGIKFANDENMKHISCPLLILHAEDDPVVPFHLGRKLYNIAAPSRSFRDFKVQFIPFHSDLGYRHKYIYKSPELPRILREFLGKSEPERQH
How it was run: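 Brain membrane fraction (1 mg/mL; DPBS homogenate, 16,000 x g pellet) treated with inhibitor for 20 min at room temperature. JJH350 (2 μM) added for 45 min at 37 °C, then CuAAC with rhodamine-PEG3-azide, CuSO4, TBTA and TCEP for 1 h at room temperature. Run on 10% SDS-PAGE and read by in-gel fluorescence. ABHD12 band normalized to control-treated sample (100%); IC50 from log dose-response fit.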

[2] = Drug level in mouse brain at 30 mg/kg, ip; format: ADME, organism-based; details: in vivo, read-out: Drug uptake
[3] = tested on: MDA-MB-231; assay: Cytotoxicity against human MDA-MB-231 cells assessed as effect on cell viability at 1 uM after 72 hrs by CellTiter-Glo assay; format: cell-based; details: mda-mb-231, 72 h
How it was run: (§1)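 Cells seeded at 3,000 per well and left 24 h. Compounds then added at 0.1–10 μM final and incubated 72 h. Viability read by CellTiter-Glo luminescence and normalized to vehicle-treated controls.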

[4] = Toxicity in mouse at 30 mg/kg, ip; format: organism-based; details: in vivo
[5] = target: T2, Lysophosphatidylserine lipase ABHD12 (Homo sapiens) (UniProt Q8N2K0); assay: Inhibition of ABHD12 in PMA-differentiated human THP1 cells assessed as increase in CCL4 production treated simultaneously with IFN-gamma/LPS for 24 hrs and measured 6 to 24 hrs after stimulation
T2 sequence (whole entry): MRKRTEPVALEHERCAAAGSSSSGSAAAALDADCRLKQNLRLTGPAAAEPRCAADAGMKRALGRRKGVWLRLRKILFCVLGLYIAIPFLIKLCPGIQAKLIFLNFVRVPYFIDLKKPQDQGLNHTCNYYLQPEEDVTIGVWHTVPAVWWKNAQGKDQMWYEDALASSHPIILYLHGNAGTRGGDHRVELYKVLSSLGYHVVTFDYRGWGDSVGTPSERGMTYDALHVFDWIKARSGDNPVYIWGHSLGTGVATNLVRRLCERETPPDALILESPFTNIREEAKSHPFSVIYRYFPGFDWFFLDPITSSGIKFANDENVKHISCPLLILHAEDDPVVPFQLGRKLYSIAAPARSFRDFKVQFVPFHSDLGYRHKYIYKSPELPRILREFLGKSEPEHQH
How it was run: (§2)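 THP-1 cells grown in RPMI/10% FBS/0.05 mM 2-mercaptoethanol, plated 2.5×10^6 per well. Treated 24 h with 150 ng/mL PMA, washed, rested 24 h. Polarized to M1 with 20 ng/mL IFN-γ plus 10 pg/mL LPS for 24 h. Compound or DMSO (test 0.1–1 μM) present at every step. Media sampled 6 and 24 h after stimulation; cytokines by MSD V-Plex. Mean ± SEM, four biological experiments.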

[6] = target: T2, Lysophosphatidylserine lipase ABHD12 (Homo sapiens); assay: Inhibition of ABHD12 in PMA-differentiated human THP1 cells assessed as increase in CCL3 production treated simultaneously with IFN-gamma/LPS for 24 hrs and measured 6 to 24 hrs after stimulation; how it was run: as §2
[7] = tested on: T98G; assay: Cytotoxicity against human T98G cells assessed as effect on cell viability at 1 uM after 72 hrs by CellTiter-Glo assay; format: cell-based; how it was run: as §1
[8] = Drug level in mouse peripheral regions at 30 mg/kg, po; format: ADME, organism-based; details: in vivo, read-out: Drug uptake
[9] = tested on: HT-1080; assay: Cytotoxicity against human HT1080 cells assessed as effect on cell viability at 1 uM after 72 hrs by CellTiter-Glo assay; format: cell-based; details: ht-1080, 72 h; how it was run: as §1
[10] = Drug level in mouse brain at 30 mg/kg, po; format: ADME, organism-based; details: in vivo, read-out: Drug uptake
[11] = target: T2, Lysophosphatidylserine lipase ABHD12 (Homo sapiens); assay: Inhibition of ABHD12 in PMA-differentiated human THP1 cells assessed as increase in TNF-alpha production treated simultaneously with IFN-gamma/LPS for 24 hrs and measured 6 to 24 hrs after stimulation; how it was run: as §2
[12] = Toxicity in mouse at 30 mg/kg, po; format: organism-based; details: in vivo
[13] = target: T2, Lysophosphatidylserine lipase ABHD12 (Homo sapiens); assay: Inhibition of ABHD12 in PMA-differentiated human THP1 cells assessed as increase in IL-1beta production treated simultaneously with IFN-gamma/LPS for 24 hrs and measured 6 to 24 hrs after stimulation; how it was run: as §2
[14] = Drug level in mouse peripheral regions at 30 mg/kg, ip; format: ADME, organism-based; details: in vivo, read-out: Drug uptake
[15] = tested on: THP-1; assay: Cytotoxicity against human THP1 cells assessed as effect on cell viability at 1 uM after 72 hrs by CellTiter-Glo assay; format: cell-based; details: thp-1, 72 h; how it was run: as §1
[16] = target: T1, Lysophosphatidylserine lipase ABHD12; assay: Inhibition of FP-Rh probe binding to ABHD12 in mouse brain membrane proteome incubated for 45 mins by CuAAC fluorescence dependent gel-based competitive ABPP assay; format: cell membranes
How it was run: (§3)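 Mouse brain membrane proteome (1 mg/mL) preincubated with inhibitor for 45 min at 37 °C. Labelled with FP-Rh (1 μM) or JJH350 (2 μM) for 45 min at 37 °C. JJH350 samples were clicked to Rh-N3 (25 μM) by CuAAC for 60 min at room temperature. Read by 10% SDS-PAGE and in-gel fluorescence scanning. Band intensity taken relative to control (100%), and IC50 from log(inhibitor) vs normalized response.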

[17] = target: T3, Lysophosphatidylserine lipase ABHD12 (Mus musculus) (UniProt Q99LR1); assay: Binding affinity to ABHD12 in mouse brain membrane proteome at 0.016 to 10 uM incubated for 45 mins by CuAAC fluorescence dependent gel-based competitive ABPP assay; format: cell membranes; how it was run: as §3
T3 sequence (whole entry): T1 sequence (Q99LR1 whole entry)

[18] = target: T4, Monoacylglycerol lipase ABHD6 (Mus musculus) (UniProt Q8R2Y0); assay: Binding affinity to ABHD6 in mouse brain membrane proteome at 0.016 to 10 uM incubated for 45 mins by CuAAC fluorescence dependent gel-based competitive ABPP assay; format: cell membranes; how it was run: as §3
T4 sequence (whole entry): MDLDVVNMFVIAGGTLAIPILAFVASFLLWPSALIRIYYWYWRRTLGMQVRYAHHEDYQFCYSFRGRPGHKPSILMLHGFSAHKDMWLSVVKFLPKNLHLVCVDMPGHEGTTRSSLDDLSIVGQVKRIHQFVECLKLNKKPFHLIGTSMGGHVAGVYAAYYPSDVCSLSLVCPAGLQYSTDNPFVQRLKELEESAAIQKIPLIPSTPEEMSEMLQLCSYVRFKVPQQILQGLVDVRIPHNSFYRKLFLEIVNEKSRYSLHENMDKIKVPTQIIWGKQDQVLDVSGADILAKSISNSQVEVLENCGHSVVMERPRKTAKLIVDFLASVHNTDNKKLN

Row | Compound | IC50 [1] [nM] | concentration [2] [µM] | Activity [3] | Activity [4] | inhibition [5] | inhibition [6] | Activity [7] | concentration [8] [µM] | Activity [9] | concentration [10] [µM] | inhibition [11] | Activity [12] | inhibition [13] | concentration [14] [µM] | Activity [15] | IC50 [16] [nM] | Activity [17] | Activity [18]
1 | FC(F)(F)Oc1ccc(Oc2ccnc(N3CCC(NC(=S)Nc4cccnc4)CC3)c2Cl)c(Cl)c1 | 11 | 3 to 9 | Non-Toxic | Non-Toxic | Dose-dependent effect | Dose-dependent effect | Non-Toxic | 3 to 9 | Non-Toxic | 3 to 9 | Dose-dependent effect | Non-Toxic | Dose-dependent effect | 3 to 9 | Non-Toxic | – | – | –
2 | C#CCOc1ccc(N2CCN(C(=O)ON3C(=O)C4CN(C(=O)c5ccc(Oc6ccccc6)cc5)CCN4C3=O)CC2)cc1 (stereo not drawn) | – | – | – | – | – | – | – | – | – | – | – | – | – | – | – | 400 | Active | Active
